# The source made the active and inactive calls. No cut-off for these calls is given here.
# Experiments:
# [1] = test system: Leishmania donovani; assay: Antileishmanial activity against Leishmania donovani MHOM/IN/80/DD8 promastigote forms harboring luciferase gene at 25 uM after 72 hrs by Steady-Glo reagent based luminescence assay relative to control; type: functional; details: MHOM/IN/80/DD8, 72 h, read-out: GI
# How it was run: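 Exponential-phase Dd8-Luc promastigotes at 1×10^6/mL in M199 with 10% FBS, 24 °C, given 50 and 25 µM for 72 h. Vehicle 0.1% DMSO. Steady-Glo added 1:1, luminescence (RLU) read. IC50 from four-parameter Hill regression, derived only where inhibition exceeded 90%. Means of at least three independent experiments.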
# [2] = test system: Leishmania donovani; assay: Antileishmanial activity against Leishmania donovani MHOM/IN/80/DD8 promastigote forms harboring luciferase gene after 72 hrs by Steady-Glo reagent based two fold dilution assay; type: functional; details: MHOM/IN/80/DD8, 72 h
# How it was run: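 Promastigotes or J774-resident amastigotes treated 72 h with six two-fold dilutions from 200 µM down to 6.25 µM. Luciferase RLU fitted by four-parameter Hill non-linear regression to derive the […] inhibitory concentration (MIC).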
# [3] = test system: Leishmania donovani; assay: Antileishmanial activity against Leishmania donovani MHOM/IN/80/DD8 promastigote forms harboring luciferase gene at 6.25 to 12.5 uM up to 4 days by Steady-Glo reagent based luminescence assay; type: functional
# How it was run: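 Log-phase luciferase promastigotes at 1.0×10^6 at 24 °C, pH 7.4, given two-fold dilutions from 200 to 6.25 µM. RLU in lysed cultures measured daily for up to 4 days to plot growth curves. Three independent experiments.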
# [4] = Stability in pH 1.2 simulated gastric fluid at 5 ug/ml after 120 mins by HPLC method
# How it was run: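 Incubated in simulated gastric fluid (pH 1.2) or simulated intestinal fluid (pH 6.5); percentage remaining intact determined after 120 min.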
# [5] = test system: Leishmania donovani; assay: Antileishmanial activity against Leishmania donovani amastigote forms infected in Balb/c mouse assessed as inhibition of parasitic burden in liver at 200 mg/kg, ip administered for 5 consecutive days measured on day 7 post last treatment by Giemsa staining based assay relative to control; type: functional; details: Leishmania donovani, ip, 168 h
# [6] = test system: Leishmania donovani; assay: Antileishmanial activity against Leishmania donovani amastigote forms infected in Balb/c mouse assessed as inhibition of parasitic burden in liver at 50 mg/kg, ip administered for 5 consecutive days measured 1 week post last treatment by Giemsa staining based assay relative to control; type: functional; details: 168 h
# [7] = test system: Leishmania donovani; assay: Antileishmanial activity against Leishmania donovani amastigote forms infected in Balb/c mouse assessed as inhibition of parasitic burden in spleen at 50 mg/kg, ip administered for 5 consecutive days measured 1 week post last treatment by Giemsa staining based assay relative to control; type: functional; details: 168 h
# [8] = test system: Leishmania donovani; assay: Antileishmanial activity against Leishmania donovani amastigote forms infected in Balb/c mouse assessed as inhibition of parasitic burden in liver at 50 mg/kg, ip administered for 5 consecutive days measured up to 7 weeks post treatment by Giemsa staining based assay; type: functional, organism-based
# [9] = test system: Mus musculus; assay: (§1) Restoration of T cell proliferation in Balb/c mouse splenocytes infected with Leishmania donovani amastigote forms at 25 mg/kg, ip co-treated with 5 mg/kg, po miltefosine administered for 5 consecutive days measured on day 4 post last treatment followed by soluble Leishmania donovani promastigote antigen-stimulation for 72 hrs by MTT assay relative to control; type: functional
# How it was run: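 Splenocytes from treated infected BALB/c mice (day 4 or 7 post-treatment) isolated by Ficoll gradient, plated at 10^5/well in triplicate in phenol red-free RPMI 1640, stimulated with 5 μg/mL SLA for 72 h at 37 °C, 5% CO2. Proliferation read by MTT (0.5 mg/mL), formazan dissolved in DMSO, OD 540 nm.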
# [10] = test system: Mus musculus; assay: Increase in IL-12 level in Balb/c mouse splenocytes infected with Leishmania donovani amastigote forms at 25 mg/kg, ip co-treated with 5 mg/kg, po miltefosine administered for 5 consecutive days measured on day 4 post last treatment by sandwich ELISA relative to control; type: functional
# How it was run: (§2)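 Splenocytes (2×10^6) from treated infected BALB/c mice taken on day 4 or 7 post-treatment. Cultured in phenol-red-free RPMI 1640 with 5 μg/mL soluble L. donovani antigen for 72 h at 37 °C, 5% CO2. Supernatant cytokines measured by sandwich ELISA against a standard curve. Mean ± SD, n = 5 mice per group, three independent experiments.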
# [11] = test system: Mus musculus; assay: Increase in TNFalpha level in Balb/c mouse splenocytes infected with Leishmania donovani amastigote forms at 25 mg/kg, ip co-treated with 5 mg/kg, po miltefosine administered for 5 consecutive days measured on day 7 post last treatment by sandwich ELISA relative to control; type: functional
# How it was run: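 BALB/c mice infected with L. donovani (15 days); treatment for 5 consecutive days, test compound i.p. in 8% DMSO/water, miltefosine oral in TDW; sacrificed day 4 and day 7 post-treatment, n = 5 per group. Splenocytes (2×10^6) cultured 72 h in phenol red-free RPMI 1640 with 5 μg/mL SLA; supernatant cytokines by sandwich ELISA.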
# [12] = test system: Mus musculus; assay: Increase in IL-12 level in Balb/c mouse splenocytes infected with Leishmania donovani amastigote forms at 25 mg/kg, ip co-treated with 5 mg/kg, po miltefosine administered for 5 consecutive days measured on day 7 post last treatment by sandwich ELISA relative to control; type: functional; how it was run: as §2
# [13] = test system: Mus musculus; assay: Decrease in IL-10 level in Balb/c mouse splenocytes infected with Leishmania donovani amastigote forms at 25 mg/kg, ip co-treated with 5 mg/kg, po miltefosine administered for 5 consecutive days measured on day 4 post last treatment by sandwich ELISA relative to control; type: functional; how it was run: as §2
# [14] = test system: Mus musculus; assay: Decrease in TGFbeta level in Balb/c mouse splenocytes infected with Leishmania donovani amastigote forms at 25 mg/kg, ip co-treated with 5 mg/kg, po miltefosine administered for 5 consecutive days measured on day 7 post last treatment by sandwich ELISA relative to control; type: functional; how it was run: as §2
# [15] = test system: Mus musculus; assay: Decrease in IL-10 level in Balb/c mouse splenocytes infected with Leishmania donovani amastigote forms at 25 mg/kg, ip co-treated with 5 mg/kg, po miltefosine administered for 5 consecutive days measured on day 7 post last treatment by sandwich ELISA relative to control; type: functional; how it was run: as §2
# [16] = test system: Mus musculus; assay: as §1, with “Increase in iNOS-mediated NO generation” for “Restoration of T cell proliferation”, “cotreated” for “co-treated”, “miltefosine” for “miltefosine administered”, “Griess” for “MTT”; type: functional
# How it was run: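 Splenocytes from treated infected BALB/c mice (5-day regimen, i.p. test compound, oral miltefosine; n = 5) isolated day 4 and day 7 post-treatment. Cultured in phenol red-free RPMI 1640 with 5 μg/mL SLA for 72 h at 37 °C, 5% CO2. Supernatant nitrite measured by Griess assay at 540 nm against a sodium nitrite standard curve.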
# [17] = test system: Leishmania donovani; assay: Induction of mitochondrial membrane potential loss in Leishmania donovani MHOM/IN/80/DD8 promastigote forms at 50 uM after 24 hrs by JC-1 staining based flow cytometry (reference value: 5.02%); type: functional
# [18] = Half life in Swiss mouse at 50 mg/kg, po by LC-MS/MS analysis; type: ADME, organism-based; details: in vivo
# [19] = Tmax in Swiss mouse at 50 mg/kg, po by LC-MS/MS analysis; type: ADME, organism-based; details: in vivo
# [20] = Apparent volume of distribution in Swiss mouse at 50 mg/kg, po by LC-MS/MS analysis; type: ADME, organism-based; details: in vivo
smiles,measurement,setting,value
COc1ccc(C2C3=C(CCC3=O)Nc3c2c(-c2c[nH]c4ccccc24)nn3-c2ccc(Cl)c(Cl)c2)cc1OC (stereo not given),inhibition of growth at 25 µM,[1],91.7%
same,MIC,[2],50 µM
same,Activity,[3],Active
same,Stability,[4],85%
same,inhibition in vivo at 200 mg/kg,[5],93%
same,inhibition in vivo at 50 mg/kg,[6],> 93%
same,inhibition in vivo at 50 mg/kg,[7],> 93%
same,inhibition,[8],Active
same,fold change (FC),[9],9.9
same,fold change (FC),[10],12.7
same,fold change (FC),[11],7.3
same,fold change (FC),[12],11.3
same,inhibition (INH),[13],91%
same,inhibition (INH),[14],93%
same,inhibition (INH),[15],94%
same,fold change (FC),[16],5.6
same,Activity,[17],52.6%
same,half-life,[18],4.81 h
same,Tmax,[19],1.75 h
same,Vd/F,[20],19.6 L/kg

# From ChEMBL document CHEMBL3992522, “Antileishmanial Activity of Pyrazolopyridine Derivatives and Their Potential as an Adjunct Therapy with Miltefosine” (J Med Chem, 2017)
